Experimental data from ChEMBL document CHEMBL5357047, “The development of thymol-isatin hybrids as broad-spectrum antibacterial agents with potent anti-MRSA activity” (RSC Med Chem, 2024).
Converted amounts (≈) assume the structure as drawn. The source made the active and inactive calls. The rule behind the calls is not given here.

Assays:
Staphylococcus aureus [1] = assay: Bactericidal activity against clinically isolated Staphylococcus aureus RBRJ010 assessed as inhibition of bacterial growth measured after 48 hrs by agar plate method; format: functional
Method in brief: (§1)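 MBC: 10 μL from wells showing no INT colour change after broth microdilution subcultured on drug-free Mueller Hinton agar, 48 h at 37 °C aerobically; lowest concentration with no visible growth taken as MBC (μM). Triplicate.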

Staphylococcus aureus [2] = assay: Antibacterial activity against clinically isolated Staphylococcus aureus RBRJ010 assessed as inhibition of bacterial growth at 50 uM measured after 48 hrs by agar well diffusion method; format: functional; details: read-out: IZ
Staphylococcus aureus [3] = assay: Antibacterial activity against clinically isolated Methicillin-resistant Staphylococcus aureus assessed as inhibition of bacterial growth measured after 48 hrs by broth microdilution method; format: functional
Staphylococcus aureus [4] = assay: Bactericidal activity against clinically isolated Methicillin-resistant Staphylococcus aureus assessed as inhibition of bacterial growth measured after 48 hrs by agar plate method; format: functional
Staphylococcus aureus [5] = assay: Antibacterial activity against Staphylococcus aureus MTCC 740 assessed as inhibition of bacterial growth at 50 uM measured after 48 hrs by agar well diffusion method; format: functional; details: read-out: IZ
Enterococcus faecalis [6] = assay: Antibacterial activity against clinically isolated Enterococcus faecalis RBRJ015 assessed as inhibition of bacterial growth at 50 uM measured after 48 hrs by agar well diffusion method; format: functional; details: read-out: IZ
Klebsiella pneumoniae [7] = assay: Antibacterial activity against Klebsiella pneumoniae MTCC 109 assessed as inhibition of bacterial growth at 50 uM measured after 48 hrs by agar well diffusion method; format: functional; details: read-out: IZ
Acinetobacter baumannii = assay: Antibacterial activity against clinically isolated Acinetobacter baumannii RBRJ027 assessed as inhibition of bacterial growth at 50 uM measured after 48 hrs by agar well diffusion method; format: functional; details: read-out: IZ
Escherichia coli [8] = assay: Antibacterial activity against clinically isolated Escherichia coli RBRJ013 assessed as inhibition of bacterial growth at 50 uM measured after 48 hrs by agar well diffusion method; format: functional; details: read-out: IZ
Staphylococcus aureus [9] = assay: Bactericidal activity against Staphylococcus aureus MTCC 740 assessed as inhibition of bacterial growth measured after 48 hrs by agar plate method; format: functional
Method in brief: (§2)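 MBC: aliquots from microdilution wells without colour change subcultured on drug-free Mueller Hinton agar, 48 h at 37 °C aerobically. MBC is the lowest concentration with no visible growth. Triplicate.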

Staphylococcus aureus [10] = assay: Bactericidal activity against Methicillin-resistant Staphylococcus aureus ATCC 33591 assessed as inhibition of bacterial growth measured after 48 hrs by agar plate method; format: functional; method in brief: as §2
[11] = tested on: Staphylococcus epidermidis; assay: Antibacterial activity against Staphylococcus epidermidis MTCC 435 assessed as inhibition of bacterial growth at 50 uM measured after 48 hrs by agar well diffusion method; format: functional; details: read-out: IZ
[12] = Cytotoxicity against mouse L929 cells assessed as reduction in cell viability measured after 72 hrs by MTT assay; format: toxicity, cell-based
Method in brief: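 L929 cells (ATCC) grown in DMEM with 10% FBS and penicillin/streptomycin at 37 °C, 5% CO2; seeded at 5 × 10^3 cells per well and exposed to serial dilutions for 72 h, paclitaxel as positive control. MTT (5 mg mL−1), formazan dissolved in DMSO, absorbance at 490 nm; viability relative to control after blank subtraction; IC50 in μM.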

Klebsiella pneumoniae [13] = assay: Antibacterial activity against clinically isolated Klebsiella pneumoniae RBRJ019 assessed as inhibition of bacterial growth at 50 uM measured after 48 hrs by agar well diffusion method; format: functional; details: read-out: IZ
Escherichia coli [14] = assay: Antibacterial activity against Escherichia coli MTCC 119 assessed as inhibition of bacterial growth at 50 uM measured after 48 hrs by agar well diffusion method; format: functional; details: read-out: IZ
Pseudomonas aeruginosa = assay: Antibacterial activity against Pseudomonas aeruginosa MTCC 424 assessed as inhibition of bacterial growth at 50 uM measured after 48 hrs by agar well diffusion method; format: functional; details: read-out: IZ
Staphylococcus aureus [15] = assay: Antibacterial activity against Methicillin-resistant Staphylococcus aureus ATCC 33591 assessed as inhibition of bacterial growth at 50 uM measured after 48 hrs by agar well diffusion method; format: functional; details: read-out: IZ
Method in brief: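 Agar well diffusion on Mueller Hinton agar seeded with bacteria at 0.5 McFarland. […] Incubated 48 h at 37 °C aerobically; zone of inhibition diameter (mm) measured. Triplicate.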

Staphylococcus aureus [16] = assay: Antibacterial activity against Staphylococcus aureus MTCC 740 assessed as inhibition of bacterial growth measured after 48 hrs by broth microdilution method; format: functional
Staphylococcus aureus [17] = assay: Antibacterial activity against Methicillin-resistant Staphylococcus aureus ATCC 33591 assessed as inhibition of bacterial growth measured after 48 hrs by broth microdilution method; format: functional
Escherichia coli [18] = assay: Antibacterial activity against clinically isolated Escherichia coli RBRJ005 assessed as inhibition of bacterial growth at 50 uM measured after 48 hrs by agar well diffusion method; format: functional; details: read-out: IZ
Staphylococcus aureus [19] = assay: Antibacterial activity against clinically isolated Staphylococcus aureus RBRJ010 assessed as inhibition of bacterial growth measured after 48 hrs by broth microdilution method; format: functional
Enterobacter cloacae = assay: Antibacterial activity against clinically isolated Enterobacter cloacae RBRJ017 assessed as inhibition of bacterial growth at 50 uM measured after 48 hrs by agar well diffusion method; format: functional; details: read-out: IZ
Enterococcus faecalis [20] = assay: Antibacterial activity against Enterococcus faecalis MTCC 439 assessed as inhibition of bacterial growth at 50 uM measured after 48 hrs by agar well diffusion method; format: functional; details: read-out: IZ
Klebsiella pneumoniae [21] = assay: Antibacterial activity against clinically isolated Klebsiella pneumoniae RBRJ024 assessed as inhibition of bacterial growth at 50 uM measured after 48 hrs by agar well diffusion method; format: functional; details: read-out: IZ
Staphylococcus aureus [22] = assay: Antibacterial activity against clinically isolated Methicillin-resistant Staphylococcus aureus assessed as inhibition of bacterial growth at 50 uM measured after 48 hrs by agar well diffusion method; format: functional; details: read-out: IZ
[23] = tested on: Staphylococcus epidermidis; assay: Antibacterial activity against Staphylococcus epidermidis MTCC 435 assessed as inhibition of bacterial growth measured after 48 hrs by broth microdilution method; format: functional
[24] = Selectivity index, ratio of IC50 for cytotoxicity against mouse L929 cells to MIC for antibacterial activity against clinically isolated Methicillin-resistant Staphylococcus aureus; format: toxicity, cell-based; details: read-out: Selectivity Index
[25] = tested on: Staphylococcus epidermidis; assay: Bactericidal activity against Staphylococcus epidermidis MTCC 435 assessed as inhibition of bacterial growth measured after 48 hrs by agar plate method; format: functional; method in brief: as §1
Klebsiella pneumoniae [26] = details: RBRJ024, dose 50.0 µM, time 48.0 hrs
Klebsiella pneumoniae [27] = details: RBRJ019, dose 50.0 µM, time 48.0 hrs

## Cc1ccc(C(C)C)c(OCc2cn(CCCN3C(=O)C(=O)c4cc(C)ccc43)nn2)c1
Staphylococcus aureus [1]
  MBC: 15.6 µM (≈ 6.75 µg/mL)
Staphylococcus aureus [2]
  zone of inhibition at 50 µM: 24.6 mm
Staphylococcus aureus [3]
  MIC: 3.9 µM (≈ 1.69 µg/mL)
Staphylococcus aureus [4]
  MBC: 7.8 µM (≈ 3.37 µg/mL)
Staphylococcus aureus [5]
  zone of inhibition at 50 µM: 26.1 mm
Enterococcus faecalis [6]
  zone of inhibition at 50 µM: 13.4 mm
Klebsiella pneumoniae [7]
  zone of inhibition at 50 µM: 19.2 mm
Acinetobacter baumannii
  zone of inhibition at 50 µM: 13.1 mm
Escherichia coli [8]
  zone of inhibition at 50 µM: 17.6 mm
Staphylococcus aureus [9]
  MBC: 7.8 µM (≈ 3.37 µg/mL)
Staphylococcus aureus [10]
  MBC: 7.8 µM (≈ 3.37 µg/mL)
[11]
  zone of inhibition at 50 µM: 22.2 mm
[12]
  IC50 at 72 h: 125 µM
Klebsiella pneumoniae [13]
  zone of inhibition at 50 µM: 18.5 mm
Escherichia coli [14]
  zone of inhibition at 50 µM: 16.5 mm
Pseudomonas aeruginosa
  zone of inhibition at 50 µM: 19.5 mm
Staphylococcus aureus [15]
  zone of inhibition at 50 µM: 24.1 mm
Staphylococcus aureus [16]
  MIC: 3.9 µM (≈ 1.69 µg/mL)
Staphylococcus aureus [17]
  MIC: 3.9 µM (≈ 1.69 µg/mL)
Escherichia coli [18]
  zone of inhibition at 50 µM: 18.2 mm
Staphylococcus aureus [19]
  MIC: 7.8 µM (≈ 3.37 µg/mL)
Enterobacter cloacae
  zone of inhibition at 50 µM: 15.4 mm
Enterococcus faecalis [20]
  zone of inhibition at 50 µM: 13.3 mm
Klebsiella pneumoniae [21]
  zone of inhibition at 50 µM: 17.2 mm
Staphylococcus aureus [22]
  zone of inhibition at 50 µM: 26.7 mm
[23]
  MIC: 15.6 µM (≈ 6.75 µg/mL)
[24]
  selectivity ratio: 32
[25]
  MBC: 31.2 µM (≈ 13.5 µg/mL)

## O=C(O)c1cn(C2CC2)c2cc(N3CCNCC3)c(F)cc2c1=O [CIPROFLOXACIN]
Klebsiella pneumoniae [26]
  IZ: inactive
Klebsiella pneumoniae [7]
  zone of inhibition at 50 µM: 14.5 mm
Staphylococcus aureus [10]
  MBC: 3.9 µM (≈ 1.29 µg/mL)
[11]
  zone of inhibition at 50 µM: 17.4 mm
Escherichia coli [14]
  zone of inhibition at 50 µM: 11.2 mm
Pseudomonas aeruginosa
  zone of inhibition at 50 µM: 24.2 mm
Staphylococcus aureus [15]
  zone of inhibition at 50 µM: 24.5 mm
Staphylococcus aureus [17]
  MIC: 1.9 µM (≈ 0.63 µg/mL)
Enterococcus faecalis [20]
  zone of inhibition at 50 µM: 15.9 mm
Klebsiella pneumoniae [27]
  IZ: inactive
